Results published in ChEMBL document CHEMBL1138500 (J Med Chem, 2009).
Substitutions are numbered along the chain they refer to.

Tests used:
[1] = biological target: T1, Lysosomal acid glucosylceramidase (Homo sapiens, UniProt P04062); experiment: Inhibition of human placental beta-glucocerebrosidase
T1 sequence (P04062 whole entry): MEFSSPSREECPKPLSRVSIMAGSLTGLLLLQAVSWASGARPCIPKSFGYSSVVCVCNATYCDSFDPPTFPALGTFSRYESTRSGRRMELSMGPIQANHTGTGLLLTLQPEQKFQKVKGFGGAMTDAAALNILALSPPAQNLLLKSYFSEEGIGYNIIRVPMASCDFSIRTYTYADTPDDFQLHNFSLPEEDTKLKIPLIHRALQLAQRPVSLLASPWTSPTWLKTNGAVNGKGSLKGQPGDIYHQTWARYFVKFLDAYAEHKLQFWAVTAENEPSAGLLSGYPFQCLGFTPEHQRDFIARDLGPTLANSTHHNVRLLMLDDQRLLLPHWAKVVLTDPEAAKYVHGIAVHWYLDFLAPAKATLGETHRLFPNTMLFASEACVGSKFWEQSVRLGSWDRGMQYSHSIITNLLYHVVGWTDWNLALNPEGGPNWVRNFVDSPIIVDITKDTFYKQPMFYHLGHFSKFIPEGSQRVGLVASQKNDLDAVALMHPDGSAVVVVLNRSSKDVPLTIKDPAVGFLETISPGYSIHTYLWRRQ

[2] = system: T2, Lysosomal acid glucosylceramidase (Homo sapiens), P04062 [N409S]; experiment: Activation of beta-glucocerebrosidase N370S mutant in Goucher lymphoblasts at 50 uM after 3 days relative to control
T2 sequence (whole entry): T1 sequence (P04062 whole entry) with N409S

[3] = system: HL-60; experiment: Cytotoxicity against human HL60 cells assessed as dead cells at 100 uM after 3 days by propidium iodide staining based flow cytometry; assay type: cell-based; conditions: hl-60, 72 h
Procedure, shortened: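 HL60 cells exposed to compound at 100 µM for 3 days; cytotoxicity reported as percentage of dead cells.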

SMILES	IC50 [1]	fold change (FC) [2]	Activity [3]
O=C1[C@@H](O)[C@H](O)[C@@H](O)CN1CCCCCCO	> 500 µM	1.8	3.44%
CCCOCCN1C[C@@H](O)[C@@H](O)[C@H](O)C1=O	> 500 µM	3.8	2.39%
CCCCCCCCN1C[C@@H](O)[C@@H](O)[C@H](O)C1=O	175 µM	6.2	3.51%
O=C1[C@H](O)[C@H](O)[C@H](O)CN1CCCCCCO	> 500 µM	2.5	3.23%
CCCOCCCCCCN1C[C@@H](O)[C@@H](O)[C@H](O)C1=O	127 µM	3.6	4.33%
CCCCCCCCCCN1CC(NC(C)=O)[C@@H](O)C(O)C1=O (single isomer, unassigned)	> 500 µM	–	7.58%
CCCCCCCCCCN1C[C@@H](O)[C@@H](O)[C@@H](O)C1=O	463 µM	2.9	10.22%
CC(=O)NC1CN(CCCCCCO)C(=O)C(O)[C@@H]1O (single isomer, unassigned)	> 500 µM	1.3	2.9%
O=C1[C@@H](O)[C@H](O)[C@H](O)CN1CCO	> 500 µM	–	2.95%
O=C1[C@@H](O)[C@H](O)[C@H](O)CN1Cc1ccccc1	> 500 µM	3.4	3.46%
CCCCCCCCCCN1C[C@H](O)[C@@H](O)[C@H](O)C1=O	295 µM	2	11.2%
CCCN(CCC)CCN1C[C@@H](O)[C@@H](O)[C@H](O)C1=O	253 µM	3.9	3.45%
CCCCN1C[C@H](O)[C@@H](O)[C@H](O)[C@H]1CO	–	–	2.69%
CCCCN1C[C@@H](O)[C@@H](O)[C@H](O)C1=O	> 500 µM	–	2.78%

Now from value to molecule, other results behind:

IC50 [1]	fold change (FC) [2]	SMILES	Activity [3]
> 500 µM	–	CCCCCCCCN1C[C@@H](O)C(O)[C@H](O)C1	3.55%
46 µM	2.1	CCCCCCCCCCN1C[C@@H](O)[C@@H](O)[C@H](O)C1=O	5.19%
285 µM	1.5	CCCCCCCCCCN1C[C@@H](O)[C@@H](O)C1=O	6.69%
102 µM	2	CCCCCCCCCN1C[C@@H](O)[C@@H](O)[C@H](O)C1=O	4.71%
> 500 µM	1.8	O=C1[C@H](O)[C@H](O)CN1CCCCCCO	3.57%
> 500 µM	4.1	O=C1[C@@H](O)[C@H](O)[C@H](O)CN1CCCCCCO	3.75%
> 500 µM	–	O=C1NC[C@@H](O)[C@@H](O)[C@@H]1O	2.77%
